From ChEMBL document CHEMBL3774328, “Optimization by Molecular Fine Tuning of Dihydro-β-agarofuran Sesquiterpenoids as Reversers of P-Glycoprotein-Mediated Multidrug Resistance” (J Med Chem, 2016)

Experiments:
[1] = biological target: T1, ATP-dependent translocase ABCB1 (Homo sapiens, UniProt P08183); experiment: Inhibition of human MDR1 expressed in mouse NIH/3T3 cells assessed as inhibition of daunomycin efflux incubated for 30 mins by flow cytometry; format: cell-based, NIH3T3
How it was run: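 Ki for DNM efflux. MDR1-G185 NIH-3T3 cells were incubated 30 min at 37 °C with DNM (2 μM) and varying compound concentrations, then read by flow cytometry. Fluorescence was converted to % P-gp inhibition, normalized to cells treated with 5 mM sodium orthovanadate (100%). Ki was fitted from I = (Imax × S)/(Ki + S). Mean ± SD of three independent experiments in triplicate.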

[2] = Intrinsic cytotoxicity against mouse NIH/3T3 cells transfected with human MDR1 by MTT assay; format: ADME, cell-based, NIH3T3
How it was run: (§1)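 Intrinsic cytotoxicity was measured by MTT in parental NIH-3T3 and MDR1-G185 cells. CC50 came from a four-parameter logistic fit. The top tested concentration was 60 μM, limited by DMSO toxicity, and growth at 60 μM is given as % of untreated control. Mean ± SD of three independent experiments in duplicate.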

[3] = Intrinsic cytotoxicity against mouse NIH/3T3 cells by MTT assay; format: cell-based, NIH3T3; how it was run: as §1
[4] = biological target: T1, ATP-dependent translocase ABCB1; experiment: Inhibition of human MDR1 expressed in mouse NIH/3T3 cells assessed as reduction in daunomycin IC50 at 1 uM by MTT assay; format: cell-based; details: nih3t3, 1 µM
How it was run: (§2)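 Parental NIH-3T3 and MDR1-G185 cells were grown in DMEM with 10% iFBS. They were exposed to increasing DNM or VLB (up to 500 ng/mL) with or without compound at fixed 1, 3 or 10 μM. Growth was read by MTT, and IC50 came from a four-parameter logistic fit. Mean ± SD of two independent experiments in triplicate.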

[5] = biological target: T1, ATP-dependent translocase ABCB1; experiment: Inhibition of human MDR1 expressed in mouse NIH/3T3 cells assessed as reduction in daunomycin IC50 at 3 uM by MTT assay; format: cell-based; details: nih3t3, 3 µM
How it was run: as §2, with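 “fit. Reversal index = IC50 without compound / IC50 with compound in MDR1 cells.” for “fit.”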

[6] = biological target: T1, ATP-dependent translocase ABCB1; experiment: Inhibition of human MDR1 expressed in mouse NIH/3T3 cells assessed as reduction in daunomycin IC50 at 10 uM by MTT assay; format: cell-based; details: nih3t3, 10 µM
How it was run: as §2, with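 “fit. Reversal index = IC50 without compound / IC50 with compound in MDR1 cells.” for “fit.”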

[7] = biological target: T1, ATP-dependent translocase ABCB1; experiment: Inhibition of human MDR1 expressed in mouse NIH/3T3 cells assessed as reduction in vinblastine IC50 at 1 uM by MTT assay; format: cell-based; details: nih3t3, 1 µM
How it was run: as §2, with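 “fit. Reversal index = IC50 without compound / IC50 with compound in MDR1 cells.” for “fit.”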

[8] = biological target: T1, ATP-dependent translocase ABCB1; experiment: Inhibition of human MDR1 expressed in mouse NIH/3T3 cells assessed as reduction in vinblastine IC50 at 3 uM by MTT assay; format: cell-based; details: nih3t3, 3 µM
How it was run: as §2, with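 “fit. Reversal index = IC50 without compound / IC50 with compound in MDR1 cells.” for “fit.”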

[9] = biological target: T1, ATP-dependent translocase ABCB1; experiment: Inhibition of human MDR1 expressed in mouse NIH/3T3 cells assessed as reduction in vinblastine IC50 at 10 uM by MTT assay; format: cell-based; details: nih3t3, 10 µM
How it was run: as §2, with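 “fit. Reversal index = IC50 without compound / IC50 with compound in MDR1 cells.” for “fit.”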

[10] = biological target: T1, ATP-dependent translocase ABCB1; experiment: Inhibition of human MDR1 expressed in mouse NIH/3T3 cells assessed as daunomycin retention at 10 uM incubated for 30 mins by flow cytometry; format: cell-based; parameters: scale not given: the % may be the effect or the level left; details: nih3t3, 0.5 h
How it was run: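 DNM retention by flow cytometry. MDR1-G185 NIH-3T3 cells in log phase were seeded 24 h before at 10^5 cells/well. They were incubated 30 min at 37 °C in DMEM + 10% iFBS with DNM (2 μM), with or without compound (10 μM). Cells were then washed twice in ice-cold PBS, trypsinized and read immediately for single-cell fluorescence.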

[11] = Intrinsic cytotoxicity against mouse NIH/3T3 cells transfected with human MDR1 assessed as cell growth at 60 uM by MTT assay; format: ADME, cell-based, NIH3T3; details: read-out: Activity; how it was run: as §1
[12] = biological target: T1, ATP-dependent translocase ABCB1; experiment: Potency index, ratio of daunomycin reversal index to compound reversal index for human MDR1 expressed in mouse NIH/3T3 cells at 1 uM; format: cell-based; details: nih/3t3, 1 µM
How it was run: (§3)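 Each RI comes from the MTT dose-response of DNM or VLB (up to 500 ng/mL), with or without modulator.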

[13] = biological target: T1, ATP-dependent translocase ABCB1; experiment: Potency index, ratio of vinblastine reversal index to compound reversal index for human MDR1 expressed in mouse NIH/3T3 cells at 1 uM; format: cell-based; details: nih/3t3, 1 µM; how it was run: as §3
[14] = Intrinsic cytotoxicity against mouse NIH/3T3 cells assessed as cell growth at 60 uM by MTT assay; format: cell-based, NIH3T3; details: read-out: Activity; how it was run: as §1
[15] = biological target: T1, ATP-dependent translocase ABCB1; experiment: Potency index, ratio of vinblastine reversal index to compound reversal index for human MDR1 expressed in mouse NIH/3T3 cells at 3 uM; format: cell-based; details: nih/3t3, 3 µM

T1 sequence (P08183 whole entry): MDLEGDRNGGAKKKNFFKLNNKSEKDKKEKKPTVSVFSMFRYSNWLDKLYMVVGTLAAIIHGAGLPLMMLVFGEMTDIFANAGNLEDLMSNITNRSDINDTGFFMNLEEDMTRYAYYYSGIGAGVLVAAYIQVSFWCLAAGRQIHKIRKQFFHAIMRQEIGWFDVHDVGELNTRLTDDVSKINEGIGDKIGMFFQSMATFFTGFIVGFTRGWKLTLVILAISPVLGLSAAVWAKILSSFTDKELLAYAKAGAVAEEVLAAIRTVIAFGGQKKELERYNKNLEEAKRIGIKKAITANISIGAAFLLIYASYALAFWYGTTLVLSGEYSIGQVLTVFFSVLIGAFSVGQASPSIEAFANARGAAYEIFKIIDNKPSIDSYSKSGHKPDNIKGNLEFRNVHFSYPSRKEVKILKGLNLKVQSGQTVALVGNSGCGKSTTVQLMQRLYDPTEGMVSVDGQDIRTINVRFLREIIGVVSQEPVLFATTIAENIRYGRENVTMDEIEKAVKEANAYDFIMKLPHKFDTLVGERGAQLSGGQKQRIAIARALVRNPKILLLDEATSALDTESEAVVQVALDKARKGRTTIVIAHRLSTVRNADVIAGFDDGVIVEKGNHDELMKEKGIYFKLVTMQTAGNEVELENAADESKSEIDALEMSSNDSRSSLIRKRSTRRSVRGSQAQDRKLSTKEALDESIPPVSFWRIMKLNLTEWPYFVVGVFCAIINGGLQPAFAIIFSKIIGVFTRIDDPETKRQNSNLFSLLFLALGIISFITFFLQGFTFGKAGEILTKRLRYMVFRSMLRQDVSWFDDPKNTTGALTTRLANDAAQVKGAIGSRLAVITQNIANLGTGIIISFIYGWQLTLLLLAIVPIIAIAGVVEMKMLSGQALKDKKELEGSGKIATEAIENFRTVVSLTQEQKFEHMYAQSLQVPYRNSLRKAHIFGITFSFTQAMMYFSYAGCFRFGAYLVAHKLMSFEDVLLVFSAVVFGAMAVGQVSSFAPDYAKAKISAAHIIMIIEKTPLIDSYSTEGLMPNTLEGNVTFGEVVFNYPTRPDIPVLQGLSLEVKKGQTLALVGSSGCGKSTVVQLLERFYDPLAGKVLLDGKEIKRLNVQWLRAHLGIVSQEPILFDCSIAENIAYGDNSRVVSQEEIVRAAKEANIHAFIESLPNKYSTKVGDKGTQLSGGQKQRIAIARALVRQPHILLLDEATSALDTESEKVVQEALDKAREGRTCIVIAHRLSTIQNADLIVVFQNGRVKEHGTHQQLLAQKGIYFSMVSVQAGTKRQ

Row | Ki [1] [µM] | fold change (FC) [4] | fold change (FC) [5] | fold change (FC) [6] | fold change (FC) [7] | fold change (FC) [8] | fold change (FC) [9] | Activity [10] [%] | Ratio [12] | Ratio [13] | Ratio [15] | SMILES | CC50 [2] [µM] | CC50 [3] [µM] | viability at 60 µM [11] [%] | viability at 60 µM [14] [%]
1 | 0.28 | 5.6 | 9.1 | 15.1 | 23.7 | 30.3 | 86.6 | 83 | – | – | – | CC(=O)O[C@H]1CC[C@](C)(O)[C@]23OC(C)(C)[C@H]([C@H](OC(=O)/C=C/c4ccccc4)[C@H](OC(=O)c4ccccc4)[C@]12C)[C@H]3O | 25.5 | 26.1 | – | –
2 | 0.19 | 15.8 | 19.5 | 24.9 | 27.4 | 36.1 | 90 | – | 3 | 3 | – | CC(=O)O[C@H]1CC[C@](C)(O)[C@]23OC(C)(C)[C@H]([C@H](OC(=O)/C=C/c4ccccc4)[C@H](OC(=O)c4ccccc4)[C@]12C)[C@H]3OC(=O)CCC(=O)N(C(=O)NC1CCCCC1)C1CCCCC1 | > 60 | 56.4 | 72.8 | –
3 | 1.21 | 11.8 | 13.9 | 16.3 | 11.2 | 37.7 | 90.2 | – | 3 | – | – | CC(=O)O[C@H]1CC[C@](C)(O)[C@]23OC(C)(C)[C@H]([C@H](OC(=O)/C=C/c4ccccc4)[C@H](OC(=O)c4ccccc4)[C@]12C)[C@H]3OC(=O)N(C)C | 24 | 56.3 | – | –
4 | 1.74 | 2.3 | 4 | 9 | 3.7 | 8.8 | 20.6 | – | – | – | – | CC(=O)O[C@H]1CC[C@](C)(O)[C@]23OC(C)(C)[C@H]([C@H](OC(=O)/C=C/c4ccccc4)[C@H](OC(=O)c4ccccc4)[C@]12C)[C@H]3OC(=O)c1cnccn1 | > 60 | > 60 | 86.2 | 66.3
5 | 0.13 | 11.8 | 14.7 | 16.1 | 17.4 | 56 | 113.5 | – | 3 | – | 2 | CC(=O)O[C@H]1CC[C@](C)(O)[C@]23OC(C)(C)[C@H]([C@H](OC(=O)/C=C/c4ccccc4)[C@H](OC(=O)c4ccccc4)[C@]12C)[C@H]3OC(=O)c1cccnc1 | 32.6 | > 60 | – | 67.7
6 | 0.5 | 5.9 | 8.7 | 15.6 | 15.2 | 75.8 | 125.2 | – | – | – | 2 | CC(=O)O[C@H]1CC[C@]2(C)O[C@@H]3[C@H]4[C@H](OC(=O)/C=C/c5ccccc5)[C@H](OC(=O)c5ccccc5)[C@@]1(C)[C@]32OC4(C)C | 27.9 | 29.4 | – | –
7 | – | – | 6.2 | 10.8 | 8.7 | 27.8 | 129.9 | – | – | – | – | COc1ccc(CCN(C)CCCC(C#N)(c2ccc(OC)c(OC)c2)C(C)C)cc1OC (configuration not stated) | > 60 | – | 76.9 | –
8 | 1.52 | – | – | – | – | – | – | 83 | – | – | – | CC(=O)O[C@H]1CC[C@](C)(O)[C@]23OC(C)(C)[C@H]([C@H](OC(=O)/C=C/c4ccccc4)[C@H](OC(=O)c4ccccc4)[C@]12C)[C@H]3OC(=O)CCl | 5.3 | 7.4 | – | –
9 | 0.54 | 10.8 | 11.5 | 12.4 | 19.1 | 69 | 110.9 | – | 3 | – | 2 | CCC(=O)O[C@@H]1[C@H]2[C@H](OC(=O)/C=C/c3ccccc3)[C@H](OC(=O)c3ccccc3)[C@]3(C)[C@@H](OC(C)=O)CC[C@](C)(O)[C@@]13OC2(C)C | 24.9 | > 60 | – | 68.6
10 | 0.6 | 7 | 11.1 | 16.3 | 18.5 | 86.6 | 149.2 | 83 | – | – | 2 | CC(=O)O[C@H]1CC[C@](C)(O)[C@]23OC(C)(C)[C@H]([C@H](OC(=O)/C=C/c4ccccc4)[C@H](OC(=O)c4ccccc4)[C@]12C)[C@H]3OS(C)(=O)=O | 31.7 | > 60 | – | 69.1
11 | 0.52 | 6.9 | 10.3 | 15.2 | 21.2 | 58.2 | 91.7 | 85 | – | – | 2 | CC(=O)O[C@H]1CC[C@](C)(OC(C)=O)[C@]23OC(C)(C)[C@H]([C@H](OC(=O)/C=C/c4ccccc4)[C@H](OC(=O)c4ccccc4)[C@]12C)[C@H]3OC(C)=O | 51.6 | > 60 | – | 68.1
12 | 0.63 | 10 | 15.1 | 22.2 | 20.6 | 49.1 | 82.9 | – | 3 | – | – | CC(=O)O[C@H]1CC[C@](C)(OC(=O)CNCC(C)C)[C@]23OC(C)(C)[C@H]([C@H](OC(=O)/C=C/c4ccccc4)[C@H](OC(=O)c4ccccc4)[C@]12C)[C@H]3OC(C)=O | 34.6 | 37.3 | – | –
